Measured values from the EternaBench riboswitch data.

Tested on: MS2 coat protein
Assay: apparent Kd, MS2 coat protein; higher = weaker binding; RNA-MaP array; FMN 200 µM where present
Outline: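 Apparent Kd: the median of filtered binding-curve fits from single clusters. Designs were transcribed on Illumina sequencing-chip clusters by stalled E. coli RNA polymerase and titrated with SNAP-549-labelled MS2 coat protein from 0.7 or 1.5 nM, doubling to 3 µM, in 100 mM Tris-HCl pH 7.5, 80 mM KCl, 4 mM MgCl2, BSA, DTT, yeast tRNA and Tween-20. Each series ran without and then with constant ligand, and green signal was normalised to red-channel RNA signal and control-cluster median Fmax.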

[1] = designed as: OFF switch for flavin mononucleotide, no ligand
[2] = ligand present: flavin mononucleotide, designed as: OFF switch for flavin mononucleotide
[3] = designed as: ON switch for flavin mononucleotide, no ligand
[4] = ligand present: flavin mononucleotide, designed as: ON switch for flavin mononucleotide

| Sequence | apparent Kd [1] | apparent Kd [2] | apparent Kd [3] | apparent Kd [4] |
| --- | --- | --- | --- | --- |
| GGAUAUAACGUAGGAUAUCUGAGAAAUAGAUGAAGAGAAGGACGACAUGAGGAUCACCCAUGUGAUCUAUCAAUAUUAUACAUG | 452 nM | 749 nM |  |  |
| AAGUAGUGUGUGAGGAUAUUGGUGGAAUGACAUAUUAAGAAGGCACAUGAGGAUCACCCAUGUGGGAUGUCACG | 12.6 nM | 12.6 nM |  |  |
| AGAAAACAUGAGGAUCACCCAUGUGAGGAUAUCGAUGUCCAAGGGUGGGUGCGGGACUCGAGAAGGCACUUGGA | 80.6 nM | 137 nM |  |  |
| UGGUACAUCGGAGGAUAUCAUGUGUAAACAUGAGGAUCACCCAUGUCGUACGAGAGUACGGAGAUUGAGAAGGCCGAUGUACCU |  |  | 88.7 nM | 16.5 nM |
| CUUUUAUAAUAGAAGGUAGACUUCAUGAGGAUCACCCAUGUGUUGGUACUAAGGAUAUGUAGUAACAUGAGGAUCACCCAUGUU |  |  | 22.6 nM | 22.2 nM |
| UAUUAUUUGGAGAAGGACAUGAGGAUCACCCAUGUCGCCGGGCCCGGGAAACCGGGCCCGGCCAUGUAGGAUAUCCGGGUGGUA | 12.7 nM | 13.6 nM |  |  |
| GAACAUGUCCGAGGAUAUCUGGAAACAUUUCCAAGAGAAGGCGGACAUGAGGAUCACCCAUGUCUCUCCUCAUCAAAUCCAAGU | 10.1 nM | 91.9 nM |  |  |
| AAUUAUUUUUGAGGAUAUUGUGGUGAAACACCACAAGAAGGCAAGAUACACAUGAGGAUCACCCAUGUGAGCCUGAUGCUUAUG | 17.1 nM | 21.3 nM |  |  |
| AACUCGUCAGGAUAUGCGCGCAGUUACUGCGCUUCGCAAUUGCAGAAGGGACAUGAGGAUCACCCAUGUAGGUC | 42 nM | 45.4 nM |  |  |
| UUAUUAGCAGGAUAUAUCCAGGAUCACAUGAGGAUCACCCAUGUGACCGCUUGAGAUUCUAUAGAAGGGCUUUAUU | 19.6 nM | 18.1 nM |  |  |
| GCUUCCGCAUGAGGAUAUUGUUAAGGGACGGGACCUCAUGACCCACAUGAGGAUCACCCAUGUGGCGAGAAGGCGUGUAGAGCG | 10.1 nM | 32.7 nM |  |  |
| GUUUUCGCAUGAGGAUAUGCUCGCAUUUCAAGAGCAGAAGGUAUGUCUUUAGACAUGAGGAUCACCCAUGUAUUUAUCAUUGAA |  |  | 101 nM | 26.2 nM |
| CAGUACUGAGGAUAUACAUGAGGAUCACCCAUGUGUUCCAGCUAGGAAACUUGCAAAAGUAGAAGGCAGUACUG | 12.1 nM | 30.6 nM |  |  |
| AAUUUUUAACAGAAGGCGUUUAUAGUUAAGUUACGAGGAUAUGUUUUACAUGAGGAUCACCCAUGUUACUAGGGUAGUAUAUAU |  |  | 42.4 nM | 30.8 nM |
| AUCAGCUCGUCAGGAUAUACGUCACUGCGUCAGCCGUGUGGUAAGAUCACAUGAGGAUCACCCAUGUAGAAGGGACGAGCUGAU | 16.6 nM | 247 nM |  |  |
| UUACGUCCCGUUUACAUGAGGAUCACCCAUGUCGAAAGAGCGGAGGAUAUGCUACCUAGUUGGUAGCAGAAGGCUGCAACGUCG |  |  | 35.2 nM | 46.5 nM |
| CACGCCUAGGAGAAGGGCCCACUAUAGGGUAAAUGCUGUUCUCACAUGAGGAUCACCCAUGUGCGGCAGGAUAUCCACGCGUAA | 7.28 nM | 34.6 nM |  |  |
| UUCGUGCAGCUUAGCUGUACGCGUACAUGAGGAUCACCCAUGUAGGAUAUGGUAGGCUUUGCUUACUAGAAGGAUAGUGUGAUC | 215 nM | 70.5 nM |  |  |
| CUAUAUAAUACCUCAUGUACAUGAGGAUCACCCAUGUUAACUUAGGAUAUAUUUAUAUUGAUAGAGUAGAAGGAAGUACUAUUU | 15.8 nM | 13.8 nM |  |  |
| UAUUUAAUCAUAGGAUAUAGUGUGUAAUUUGGACUAGAAGGAUGAAACAUGAGGAUCACCCAUGUGGUAAAUGGGAUACAUUCC |  |  | 73.5 nM | 94.5 nM |
| UUAAUGUGAGGAUAUCAGGUGUGCUAGCGUACUGGUACAUCUGAGAAGGCACAUGAGGAUCACCCAUGUUCCAG | 32.8 nM | 100 nM |  |  |
| CUGAUGUUAGGAUAUCAGGCCGUGCGCGAAGGCGGGCAGCAUGAGAAGGAACAUGAGGAUCACCCAUGUGACGA | 27.2 nM | 67.8 nM |  |  |
| AUUAGACAUGAGGAUCACCCAUGUAGGCAGUCAUGAGGAUAUGGACAAGGUGCUCAAGGUCCAGAAGGCAUACGCC |  |  | 29.3 nM | 18.5 nM |
| CUUCGACAUGAGGAUCACCCAUGUCAGGAUAUUGUGUAUCGGGUUUUUUACGGUAAGGCAAGAAGGGAUGUGUG | 33 nM | 30.2 nM |  |  |
| ACGCGAUGGGAGAAGGUACUUUAAAAUAUUUUCACAUGAGGAUCACCCAUGUAAGGAUAUCCCAUCGUUAAAUAUUAUACAGCA | 6.49 nM | 5.24 nM |  |  |
| AAAUUCUGAGGAUAUCGAUGUUUGUACAUGAGGAUCACCCAUGUCCUUUUUAUUUUUUCCCGAGAAGGCAGUGUAU | 45 nM | 35.3 nM |  |  |
| GCUUGUGAAGGAUAUACUGGCGGCGUGCGCUCGAAGCACGCACAUGAGGAUCACCCAUGUAGAAGGUCAGGCGU | 16.3 nM | 13.8 nM |  |  |
| UCAUAACAUGAGGAUCACCCAUGUGAGGAUAUGAUACUAUGUACUUCGGUACAUAGUAUCAGAAGGCACAUACU | 85 nM | 316 nM |  |  |
